ChEMBL document CHEMBL4219023, “Synthesis and biological activity of novel tert-amylphenoxyalkyl (homo)piperidine derivatives as histamine H3R ligands” (Bioorg Med Chem, 2017)
The source made the active and inactive calls. No cut-off for these calls is given here.

Key:
Histamine H3 receptor = Histamine H3 receptor (Homo sapiens, UniProt Q9Y5N1); assay: Displacement of [125I]Iodoproxyfan from recombinant human histamine H3 receptor expressed in CHOK1 cell membranes after 90 mins
Method in brief: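 Membranes of CHO-K1 cells expressing hH3R were incubated 90 min at 25 °C, shaken at 250 rpm, with [125I]iodoproxyfan (16–50 pM) and test compound. Nonspecific binding was defined with 1 μM imetit. Separation by filtration on PEI-treated GF/B filters. Ki obtained from IC50 by Cheng-Prusoff.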

Mus musculus [1] = assay: Anticonvulsant activity in CF-1 albino mouse assessed as protection against maximal electroshock-induced seizures at 30 mg/kg, ip after 0.5 hrs; assay type: functional, organism-based
Method in brief: (§1)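 Male CF-1 albino mice received compound i.p. as a suspension in 0.5% methylcellulose (30, 100 or 300 mg/kg). Maximal electroshock seizure test read 0.5 h and 4 h after dosing. Result given as animals protected/animals tested.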

Mus musculus [2] = assay: Anticonvulsant activity in CF-1 albino mouse assessed as protection against maximal electroshock-induced seizures at 30 mg/kg, ip after 4 hrs; assay type: functional, organism-based; method in brief: as §1
Mus musculus [3] = assay: Anticonvulsant activity in CF-1 albino mouse assessed as protection against maximal electroshock-induced seizures at 100 mg/kg, ip after 0.5 hrs; assay type: functional, organism-based; method in brief: as §1
Mus musculus [4] = assay: Anticonvulsant activity in CF-1 albino mouse assessed as protection against maximal electroshock-induced seizures at 100 mg/kg, ip after 4 hrs; assay type: functional, organism-based; method in brief: as §1
Mus musculus [5] = assay: Anticonvulsant activity in CF-1 albino mouse assessed as protection against maximal electroshock-induced seizures at 300 mg/kg, ip after 0.5 hrs; assay type: functional, organism-based; method in brief: as §1
Mus musculus [6] = assay: Anticonvulsant activity in CF-1 albino mouse assessed as protection against subcutaneous pentetrazole-induced seizures at 30 mg/kg, ip after 0.5 hrs; assay type: functional, organism-based
Mus musculus [7] = assay: Anticonvulsant activity in CF-1 albino mouse assessed as protection against subcutaneous pentetrazole-induced seizures at 30 mg/kg, ip after 4 hrs; assay type: functional, organism-based
Mus musculus [8] = assay: Anticonvulsant activity in CF-1 albino mouse assessed as protection against subcutaneous pentetrazole-induced seizures at 100 mg/kg, ip after 0.5 hrs; assay type: functional, organism-based
Mus musculus [9] = assay: Anticonvulsant activity in CF-1 albino mouse assessed as protection against subcutaneous pentetrazole-induced seizures at 100 mg/kg, ip after 4 hrs; assay type: functional, organism-based
Mus musculus [10] = assay: Neurotoxicity in CF-1 albino mouse at 30 mg/kg, ip after 4 hrs by rotarod test; assay type: toxicity, organism-based; details: in vivo
Method in brief: (§2)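 Male CF-1 mice were dosed i.p. with compound suspended in 0.5% methylcellulose (30, 100 or 300 mg/kg). Neurotoxicity was scored by rotarod 0.5 h and 4 h after dosing, as animals showing toxicity/animals tested. Type of toxicity was noted, e.g. inability to grasp the rod, tremors, death.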

Mus musculus [11] = assay: Neurotoxicity in CF-1 albino mouse assessed as death at 300 mg/kg, ip after 0.5 hrs by rotarod test; details: in vivo
Mus musculus [12] = assay: Anticonvulsant activity in CF-1 albino mouse assessed as protection against maximal electroshock-induced seizures at 300 mg/kg, ip after 4 hrs; assay type: functional, organism-based; method in brief: as §1
Mus musculus [13] = assay: Anticonvulsant activity in CF-1 albino mouse assessed as protection against subcutaneous pentetrazole-induced seizures at 300 mg/kg, ip after 0.5 hrs; assay type: functional, organism-based
[14] = Lipophilicity of compound by RP-TLC analysis; assay type: physicochemical; details: methanol:acetic acid:water
Method in brief: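 Reversed-phase TLC on RP-18 plates with methanol:acetic acid:water mobile phase (acid constant at 10%, methanol 85–55% in 5% steps). Spots visualised with iodine. RM values were derived from Rf and extrapolated to zero methanol to give RM0.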

HEK293 = assay: Cytotoxicity against HEK293 cells assessed as reduction in cell viability after 48 hrs by EZ4U Non-radioactive cell proliferation assay; assay type: cell-based; details: Homo sapiens, HEK293, 48 h
Method in brief: (§3)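 IMR-32 cells (2×10^4/well) or HEK-293 cells (1.5×10^4/well) in DMEM with 10% FBS were preincubated 24 h at 37 °C, 5% CO2. Compounds from 25 mM DMSO stocks were added at final 0.01–250 μM, with DMSO ≤1%. After 48 h, EZ4U label was added for 5 h and absorbance read at 492 nm.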

IMR-32 = assay: Cytotoxicity against human IMR32 cells assessed as reduction in cell viability after 48 hrs by EZ4U Non-radioactive cell proliferation assay; assay type: cell-based; details: IMR-32, 48 h; method in brief: as §3
CYP3A4 = CYP3A4 (Homo sapiens, UniProt P08684); assay: Activation of recombinant human CYP3A4 using Luciferin-BE as substrate at 25 uM in presence of NADPH by P450-Glo luminescence assay relative to control; assay type: ADME; details: recombinant human CYP3A4, probe Luciferin-PPXE, in the assay text read “Luciferin-PPXE” for “Luciferin-BE”, read-out: Activity
Method in brief: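 Recombinant human CYP3A4 P450-Glo luminescence assay: enzyme converts luciferin substrate to D-luciferin, then firefly luciferase is added and light output read as a measure of CYP3A4 activity. Final ligand concentrations 0.025–25 μM.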

[15] = Safety index, ratio of compound IC50 to doxorubicin IC50 for HEK293 cells after 48 hrs by EZ4U non-radioactive cell proliferation assay; assay type: ADME, cell-based; details: human, read-out: Ratio IC50
[16] = Safety index, ratio of compound IC50 to doxorubicin IC50 for human IMR32 cells after 48 hrs by EZ4U Non-radioactive cell proliferation assay; assay type: ADME, cell-based; details: IMR-32 cells, read-out: Ratio IC50
Mus musculus [17] = assay: Neurotoxicity in CF-1 albino mouse assessed as unable to grasp at 100 mg/kg, ip after 0.5 hrs by rotarod test; assay type: toxicity, organism-based; details: in vivo
Method in brief: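 Anticonvulsant Screening Program (NINDS) Phase 1 neurotoxicity screen in male albino CF-1 mice. Compounds were given i.p. as suspensions in 0.5% methylcellulose at 30, 100 and/or 300 mg/kg, and animals were observed 0.5 h and 4 h after dosing. The rotarod test was scored as number of animals showing toxicity over number tested, with the kind of toxicity recorded: inability to grasp rotorod, death, diarrhea, continuous seizure activity, loss of righting reflex, myoclonic jerks or tremors.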

Mus musculus [18] = assay: Neurotoxicity in CF-1 albino mouse at 100 mg/kg, ip after 4 hrs by rotarod test; assay type: toxicity, organism-based; details: in vivo; method in brief: as §2

Chain of Histamine H3 receptor (Q9Y5N1 whole entry): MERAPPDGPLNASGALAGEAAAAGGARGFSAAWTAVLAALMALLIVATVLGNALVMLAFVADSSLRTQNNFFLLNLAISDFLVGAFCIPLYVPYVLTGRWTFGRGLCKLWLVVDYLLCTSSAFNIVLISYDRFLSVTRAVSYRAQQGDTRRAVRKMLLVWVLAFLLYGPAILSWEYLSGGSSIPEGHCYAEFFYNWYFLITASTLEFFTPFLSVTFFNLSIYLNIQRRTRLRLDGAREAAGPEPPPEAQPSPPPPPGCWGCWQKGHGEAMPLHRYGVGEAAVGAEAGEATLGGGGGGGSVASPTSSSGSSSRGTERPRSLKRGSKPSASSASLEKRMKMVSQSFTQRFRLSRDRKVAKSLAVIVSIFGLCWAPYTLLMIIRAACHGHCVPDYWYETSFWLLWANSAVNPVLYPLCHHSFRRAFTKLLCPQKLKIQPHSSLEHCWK
Chain of CYP3A4 (P08684 whole entry): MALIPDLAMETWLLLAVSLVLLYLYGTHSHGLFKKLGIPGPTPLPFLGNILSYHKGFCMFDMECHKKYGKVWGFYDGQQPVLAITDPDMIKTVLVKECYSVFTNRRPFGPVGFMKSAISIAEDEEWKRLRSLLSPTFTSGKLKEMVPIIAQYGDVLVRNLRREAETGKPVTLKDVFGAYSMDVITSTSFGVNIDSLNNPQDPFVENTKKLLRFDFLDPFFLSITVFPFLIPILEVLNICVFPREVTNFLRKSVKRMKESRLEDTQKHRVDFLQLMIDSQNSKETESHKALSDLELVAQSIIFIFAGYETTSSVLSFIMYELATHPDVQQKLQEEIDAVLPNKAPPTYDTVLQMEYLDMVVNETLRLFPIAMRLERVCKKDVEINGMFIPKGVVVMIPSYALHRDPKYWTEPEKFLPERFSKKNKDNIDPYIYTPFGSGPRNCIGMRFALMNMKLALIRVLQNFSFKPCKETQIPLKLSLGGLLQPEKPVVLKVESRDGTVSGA

Structure (SMILES)	Ki (Histamine H3 receptor) [µM]	Activity (Mus musculus [1])	Activity (Mus musculus [2])	Activity (Mus musculus [3])	Activity (Mus musculus [4])	Activity (Mus musculus [6])	Activity (Mus musculus [7])	Activity (Mus musculus [8])	Activity (Mus musculus [9])	Activity (Mus musculus [10])	Rm [14]	other results
CCC(C)(C)c1ccc(OCCCCCCN2CCC(C)CC2)cc1.O=C(O)C(=O)O	0.0605	Active	Active	Active	Active	inactive	inactive	inactive	inactive	Non-Toxic	–	Activity (Mus musculus [5]): Active; Activity (Mus musculus [11]): Toxic
CCC(C)(C)c1ccc(OCCCCCCCN2CCCC(C)C2)cc1.O=C(O)C(=O)O (stereo not drawn)	0.0366	inactive	inactive	–	Active	inactive	inactive	inactive	inactive	Non-Toxic	2.983	Activity (Mus musculus [5]): Active; Activity (Mus musculus [12]): inactive; Activity (Mus musculus [13]): inactive
CCC(C)(C)c1ccc(OCCCCCCCN2CCCCCC2)cc1.O=C(O)C(=O)O	0.128	–	–	–	–	–	–	–	–	–	2.926	–
CCC(C)(C)c1ccc(OCCCCCN2CCC(C)CC2)cc1	0.0234	–	–	–	–	–	–	–	–	–	–	IC50 (HEK293): 37.1 µM; IC50 (IMR-32): 27.9 µM; activity at 25 µM (CYP3A4): 325%; selectivity ratio at 48 h [15]: 50 to 90; selectivity ratio at 48 h [16]: > 1000
CCC(C)(C)c1ccc(OCCCCCCCN2CCC(C)CC2)cc1.O=C(O)C(=O)O	0.0644	inactive	inactive	Active	Active	inactive	inactive	inactive	inactive	Non-Toxic	–	–
CCC(C)(C)c1ccc(OCCCCCCN2CCCCC2)cc1.O=C(O)C(=O)O	0.0465	inactive	inactive	Active	Active	inactive	inactive	inactive	inactive	Non-Toxic	2.456	Activity (Mus musculus [17]): Toxic; Activity (Mus musculus [18]): Non-Toxic; Activity (Mus musculus [11]): Toxic
COc1cccc2c1C(=O)c1c(O)c3c(c(O)c1C2=O)C[C@@](O)(C(=O)CO)C[C@@H]3O[C@H]1C[C@H](N)[C@H](O)[C@H](C)O1 [DOXORUBICIN]	–	–	–	–	–	–	–	–	–	–	–	IC50 (IMR-32): 0.0051 µM
